For 2 compounds, Activity and Ki results are on record in ChEMBL document CHEMBL1143707, “7-Arylpiperazinylalkyl and 7-tetrahydroisoquinolinylalkyl derivatives of 8-alkoxy-purine-2,6-dione and some of their purine-2,6,8-trione analogs as 5-HT(1A), 5-HT(2A), and 5-HT(7) serotonin receptor ligands” (Bioorg Med Chem, 2007).

Experiment [1] relates to Mus musculus. Nature of the experiment: Effect on compound induced hypothermia in Swiss Albino mouse at 2.5 mg/kg, ip in presence of 0.1 mg/kg WAY 100635 after 60 mins relative to control. The class given is functional. In a few lines: (§1)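 Male Albino Swiss mice; WAY 100635 0.1 mg/kg sc (in distilled water) 15 min before ip compound (1% Tween 80); rectal temperature at 30 and 60 min after compound; Δt from basal; n = 8/group; mean ± SEM.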

In experiment [2] the test system is Mus musculus. Nature of the experiment: Anxiolytic activity in Swiss Albino mouse assessed as number of punished crossings for 60 secs at 2.5 mg/kg, ip administered 30 mins before the test in four-plate test. The settings on record: route intraperitoneal. In kind it is functional. In a few lines:
(§2)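 Male Albino Swiss mice (24-28 g), ip in 1% Tween 80 (10 mL/kg) 30 min before test; box with four metal floor plates, 120 V for 0.5 s on each plate-to-plate crossing after 15 s free exploration, 3 s shock-free if running continues; punished crossings counted over 60 s; n = 9-10/group; mean ± SEM.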

Experiment [3] has as its system Mus musculus. Briefly: Anxiolytic activity in Swiss Albino mouse assessed as number of punished crossings for 60 secs at 5 mg/kg, ip administered 30 mins before the test in four-plate test. The class given is functional. The following applies: route intraperitoneal. In a few lines:
as §2

For experiment [4], the system named is Mus musculus. Briefly: Anxiolytic activity in Swiss Albino mouse assessed as number of punished crossings for 60 secs at 10 mg/kg, ip administered 30 mins before the test in four-plate test. The settings on record: route intraperitoneal. The class given is functional. The gist of the method:
as §2

The target in experiment [5] is T1, 5-hydroxytryptamine receptor 1A (Rattus norvegicus, UniProt P19327).
T1 sequence (P19327 whole entry): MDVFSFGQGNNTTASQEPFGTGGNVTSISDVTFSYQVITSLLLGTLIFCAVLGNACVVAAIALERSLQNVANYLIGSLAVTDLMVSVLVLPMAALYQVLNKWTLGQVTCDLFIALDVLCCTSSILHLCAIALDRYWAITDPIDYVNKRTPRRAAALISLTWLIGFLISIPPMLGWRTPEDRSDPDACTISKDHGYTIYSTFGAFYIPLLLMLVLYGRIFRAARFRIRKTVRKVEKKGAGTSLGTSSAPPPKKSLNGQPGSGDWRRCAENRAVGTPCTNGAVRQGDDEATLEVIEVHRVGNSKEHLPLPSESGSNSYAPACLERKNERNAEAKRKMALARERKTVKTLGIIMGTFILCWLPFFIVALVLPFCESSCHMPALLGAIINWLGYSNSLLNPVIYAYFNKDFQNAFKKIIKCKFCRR
Briefly: Displacement of [3H]8-OH-DPAT from rat brain 5HT1A receptor. The gist of the method: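 Rat hippocampal membranes; 1 nM [3H]-8-OH-DPAT; nonspecific binding with 10 μM 5-HT; 8–10 competitor concentrations in triplicate, ≥3 experiments; GF/B filtration, ice-cold buffer washes, scintillation counting; Ki by nonlinear regression with Cheng–Prusoff.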

The target in experiment [6] is 5-hydroxytryptamine receptor 2A (Rattus norvegicus, UniProt P14842). Nature of the experiment: Displacement of [3H]ketanserin from rat brain 5HT2A receptor. The gist of the method: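 Rat brain membranes; 0.6 nM [3H]-ketanserin; nonspecific binding with 1 μM methysergide; 8–10 competitor concentrations in triplicate, ≥3 experiments; GF/B filtration, scintillation counting; Ki via Cheng–Prusoff.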

Experiment [7] has as its target 5-hydroxytryptamine receptor 7 (Rattus norvegicus, UniProt P32305). Nature of the experiment: Displacement of [3H]5CT from 5HT7 receptor in Wistar rat hyphalamic membrane. The class given is cell membranes. In general terms: Displacement assays read how much labelled ligand stays bound in the presence of the test substance.
Experiment [8] relates to Mus musculus. Briefly: Decrease in body temperature in Swiss Albino mouse at 2.5 mg/kg, ip administered 30 mins before the test measured after 30 mins relative to control. The following applies: route intraperitoneal. The class given is functional. In a few lines: (§3)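 Male Albino Swiss mice (24-28 g) given compound ip in 1% aqueous Tween 80 (10 mL/kg); rectal temperature read at 30, 60, 90 and 120 min post-dose; Δt versus basal temperature taken at start (initial ~36.0 °C); n = 8/group; mean ± SEM.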

For experiment [9], the system named is Mus musculus. Briefly: Decrease in body temperature in Swiss Albino mouse at 2.5 mg/kg, ip administered 30 mins before the test measured after 60 mins relative to control. In kind it is functional. The following applies: route intraperitoneal. In a few lines:
as §3

Experiment [10] relates to Mus musculus. Briefly: Decrease in body temperature in Swiss Albino mouse at 2.5 mg/kg, ip administered 30 mins before the test measured after 90 mins relative to control. In kind it is functional. The settings on record: route intraperitoneal. In a few lines: as §3
The subject of experiment [11] is Mus musculus. Briefly: Decrease in body temperature in Swiss Albino mouse at 2.5 mg/kg, ip administered 30 mins before the test measured after 120 mins relative to control. The class given is functional. The following applies: route intraperitoneal. In a few lines:
as §3

Experiment [12] concerns Mus musculus. Briefly: Decrease in body temperature in Swiss Albino mouse at 5 mg/kg, ip administered 30 mins before the test measured after 30 mins relative to control. The settings on record: route intraperitoneal. The class given is functional. In a few lines: as §3
For experiment [13], the system named is Mus musculus. Briefly: Decrease in body temperature in Swiss Albino mouse at 5 mg/kg, ip administered 30 mins before the test measured after 60 mins relative to control. The class given is functional. The following applies: route intraperitoneal. The gist of the method:
as §3

Experiment [14] deals with Mus musculus. Briefly: Decrease in body temperature in Swiss Albino mouse at 5 mg/kg, ip administered 30 mins before the test measured after 90 mins relative to control. The settings on record: route intraperitoneal. In kind it is functional. The gist of the method: as §3
Experiment [15] concerns Mus musculus. Nature of the experiment: Decrease in body temperature in Swiss Albino mouse at 5 mg/kg, ip administered 30 mins before the test measured after 120 mins relative to control. The class given is functional. The following applies: route intraperitoneal. The gist of the method: as §3
Experiment [16] relates to Mus musculus. Nature of the experiment: Effect on compound induced hypothermia in Swiss Albino mouse at 2.5 mg/kg, ip in presence of 0.1 mg/kg WAY 100635 after 30 mins relative to control. In kind it is functional. In a few lines: as §1
The subject of experiment [17] is Mus musculus. Briefly: Antidepressant activity in Swiss Albino mouse assessed as immobility time during final 4 mins of 6 mins session at 2.5 mg/kg, ip administered 30 mins before the test in forced-swimming test. The following applies: route intraperitoneal. The class given is functional. The gist of the method: (§4)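 Male Albino Swiss mice (24-28 g), ip in 1% aqueous Tween 80 suspension (10 mL/kg), 30 min pretest; single glass cylinder (25 cm high, 10 cm diameter), 6 cm water at 23–25 °C for 6 min; immobility (floating, minimal head-keeping movements) timed over final 4 min; n = 9-10/group; mean ± SEM.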

Experiment [18] relates to Mus musculus. Briefly: Antidepressant activity in Swiss Albino mouse assessed as immobility time during final 4 mins of 6 mins session at 5 mg/kg, ip administered 30 mins before the test in forced-swimming test. In kind it is functional. The following applies: route intraperitoneal. The gist of the method:
as §4

Experiment [19] concerns Mus musculus. Nature of the experiment: Antidepressant activity in Swiss Albino mouse assessed as immobility time during final 4 mins of 6 mins session at 10 mg/kg, ip administered 30 mins before the test in forced-swimming test. The following applies: route intraperitoneal. The class given is functional. In a few lines: as §4
Experiment [20] relates to Mus musculus. Briefly: Antidepressant activity in Swiss Albino mouse assessed as immobility time during final 4 mins of 6 mins session at 20 mg/kg, ip administered 30 mins before the test in forced-swimming test. The following applies: route intraperitoneal. In kind it is functional. The gist of the method:
as §4

In experiment [21] the test system is Mus musculus. Nature of the experiment: Locomotor activity in Swiss Albino mouse assessed as number of crossings in 6 mins at 5 mg/kg, ip administered 30 mins before the test. The class given is functional. The following applies: route intraperitoneal. In a few lines:
(§5)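 Male Albino Swiss mice dosed ip 30 min before test (compound in 1% Tween 80; imipramine in distilled water); individual cages with IR beam sensors, consecutive beam breaks scored as ambulatory counts during first 6 min and over a 30-min session; n = 10/group; mean ± SEM.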

The test system of experiment [22] is Mus musculus. Nature of the experiment: Locomotor activity in Swiss Albino mouse assessed as number of crossings in 6 mins at 10 mg/kg, ip administered 30 mins before the test. In kind it is functional. The following applies: route intraperitoneal. In a few lines: as §5
Experiment [23] has as its system Mus musculus. Briefly: Locomotor activity in Swiss Albino mouse assessed as number of crossings in 6 mins at 20 mg/kg, ip administered 30 mins before the test. The following applies: route intraperitoneal. In kind it is functional. In a few lines:
as §5

Experiment [24] relates to Mus musculus. Briefly: Locomotor activity in Swiss Albino mouse assessed as number of crossings in 30 mins at 5 mg/kg, ip administered 30 mins before the test. The settings on record: route intraperitoneal. In kind it is functional. In a few lines:
as §5

Experiment [25] deals with Mus musculus. Briefly: Locomotor activity in Swiss Albino mouse assessed as number of crossings in 30 mins at 10 mg/kg, ip administered 30 mins before the test. In kind it is functional. The settings on record: route intraperitoneal. The gist of the method:
as §5

Experiment [26] relates to Mus musculus. Briefly: Locomotor activity in Swiss Albino mouse assessed as number of crossings in 30 mins at 20 mg/kg, ip administered 30 mins before the test. In kind it is functional. The following applies: route intraperitoneal. The gist of the method:
as §5

For experiment [27], the system named is Mus musculus. Nature of the experiment: Effect on compound induced hypothermia in Swiss Albino mouse at 10 mg/kg, ip in presence of 0.1 mg/kg WAY 100635 after 60 mins relative to control. The class given is functional. The gist of the method: as §1
For experiment [28], the system named is Mus musculus. Briefly: Effect on body temperature in Swiss Albino mouse assessed as decrease at 10 mg/kg, ip after 30 mins relative to initial temperature. The class given is functional. The settings on record: route intraperitoneal. In a few lines: as §3
The subject of experiment [29] is Mus musculus. Briefly: Effect on body temperature in Swiss Albino mouse assessed as decrease at 10 mg/kg, ip after 60 mins relative to initial temperature. The class given is functional. The settings on record: route intraperitoneal. The gist of the method:
as §3

Experiment [30] has as its system Mus musculus. Briefly: Effect on body temperature in Swiss Albino mouse assessed as decrease at 10 mg/kg, ip after 90 mins relative to initial temperature. The class given is functional. The following applies: route intraperitoneal. The gist of the method: as §3
Experiment [31] has as its system Mus musculus. Nature of the experiment: Effect on body temperature in Swiss Albino mouse assessed as decrease at 10 mg/kg, ip after 120 mins relative to initial temperature. The class given is functional. The settings on record: route intraperitoneal. The gist of the method: as §3
Experiment [32] concerns Mus musculus. Briefly: Effect on compound induced hypothermia in Swiss Albino mouse at 10 mg/kg, ip in presence of 0.1 mg/kg WAY 100635 after 30 mins relative to control. In kind it is functional. The gist of the method: as §1

Chain of 5-hydroxytryptamine receptor 2A (P14842 whole entry): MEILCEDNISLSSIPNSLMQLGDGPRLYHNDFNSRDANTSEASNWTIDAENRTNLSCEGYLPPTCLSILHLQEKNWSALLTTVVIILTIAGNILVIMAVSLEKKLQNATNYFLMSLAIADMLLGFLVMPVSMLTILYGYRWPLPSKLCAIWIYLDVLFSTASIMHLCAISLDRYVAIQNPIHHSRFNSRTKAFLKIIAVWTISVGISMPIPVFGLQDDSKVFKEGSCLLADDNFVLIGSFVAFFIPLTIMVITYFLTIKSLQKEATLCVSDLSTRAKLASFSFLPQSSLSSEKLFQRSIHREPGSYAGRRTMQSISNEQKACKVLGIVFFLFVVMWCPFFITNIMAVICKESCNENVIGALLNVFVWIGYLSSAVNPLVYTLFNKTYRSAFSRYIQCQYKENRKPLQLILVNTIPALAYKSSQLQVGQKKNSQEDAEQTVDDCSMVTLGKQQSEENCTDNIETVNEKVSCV
Chain of 5-hydroxytryptamine receptor 7 (P32305 whole entry): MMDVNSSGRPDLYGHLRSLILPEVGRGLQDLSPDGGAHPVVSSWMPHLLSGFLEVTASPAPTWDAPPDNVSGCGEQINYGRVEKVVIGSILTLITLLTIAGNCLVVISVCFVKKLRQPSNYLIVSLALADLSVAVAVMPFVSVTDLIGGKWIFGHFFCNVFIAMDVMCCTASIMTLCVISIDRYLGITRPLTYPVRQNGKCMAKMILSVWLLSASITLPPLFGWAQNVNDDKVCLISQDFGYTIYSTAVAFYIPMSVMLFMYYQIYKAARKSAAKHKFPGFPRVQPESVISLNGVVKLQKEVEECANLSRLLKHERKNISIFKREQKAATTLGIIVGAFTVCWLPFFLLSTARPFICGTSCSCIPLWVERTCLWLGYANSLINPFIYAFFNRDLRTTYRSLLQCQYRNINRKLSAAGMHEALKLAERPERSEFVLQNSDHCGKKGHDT

By Ki is commonly meant the dissociation constant of the complex between target and ligand, obtained from inhibition or displacement. A higher Ki goes with a looser hold on the target. Take `CCOc1nc2c(c(=O)n(C)c(=O)n2C)n1CCCCN1CCN(c2ccccc2OC)CC1.Cl`: the Activity is -0.3 °C in the experiment with Mus musculus [1]; 4.1 with Mus musculus [2]; 5.8 with Mus musculus [3]; 3.8 in the experiment with Mus musculus [4]; -1.5 °C in the experiment with Mus musculus [8]; -1 °C in the experiment with Mus musculus [9]. The Activity with Mus musculus [10] was -0.9 °C; with Mus musculus [11], -0.7 °C; with Mus musculus [12], -2.5 °C; in the experiment with Mus musculus [13] it was -1.9 °C; in the experiment on Mus musculus [14] it was -1.5 °C; in the experiment on Mus musculus [15], -1.3 °C. Moreover, the Activity with Mus musculus [16] was -0.5 °C; in the experiment on Mus musculus [17], 154.4 s; in the experiment on Mus musculus [18], 126.9 s; in the experiment with Mus musculus [19], 122.6 s; in the experiment with Mus musculus [20], 178.2 s; in the experiment on Mus musculus [21], 125.5. The Activity in the experiment on Mus musculus [22] came out at 56.2; in the experiment on Mus musculus [23] it was 11.1; in the experiment with Mus musculus [24], 325; in the experiment with Mus musculus [25], 193.4; with Mus musculus [26] it was 19.5. Also, the Ki in experiment [5] is 11 nM; in experiment [6], 253 nM; in [7], 54 nM.
On to `CCCOc1nc2c(c(=O)n(C)c(=O)n2C)n1CCCCN1CCN(c2cccc(Cl)c2)CC1`, for which the Activity with Mus musculus [27] was -0.9 °C; in the experiment on Mus musculus [12], -0.7 °C; in the experiment with Mus musculus [13], -0.6 °C; in the experiment on Mus musculus [14], -0.6 °C; with Mus musculus [15], -0.2 °C; with Mus musculus [28], -1.7 °C. The Activity in the experiment with Mus musculus [29] was -1.1 °C; in the experiment with Mus musculus [30] it was -1.1 °C; in the experiment on Mus musculus [31], -1.1 °C; with Mus musculus [32], -1.4 °C. Besides, the Ki in [5] was determined as 15 nM; in experiment [6] it was 28 nM; in [7], 125 nM.
